Series [1] addresses T1, Liver carboxylesterase 1 (Mus musculus, UniProt Q8VCC2).
T1 sequence (Q8VCC2 whole entry): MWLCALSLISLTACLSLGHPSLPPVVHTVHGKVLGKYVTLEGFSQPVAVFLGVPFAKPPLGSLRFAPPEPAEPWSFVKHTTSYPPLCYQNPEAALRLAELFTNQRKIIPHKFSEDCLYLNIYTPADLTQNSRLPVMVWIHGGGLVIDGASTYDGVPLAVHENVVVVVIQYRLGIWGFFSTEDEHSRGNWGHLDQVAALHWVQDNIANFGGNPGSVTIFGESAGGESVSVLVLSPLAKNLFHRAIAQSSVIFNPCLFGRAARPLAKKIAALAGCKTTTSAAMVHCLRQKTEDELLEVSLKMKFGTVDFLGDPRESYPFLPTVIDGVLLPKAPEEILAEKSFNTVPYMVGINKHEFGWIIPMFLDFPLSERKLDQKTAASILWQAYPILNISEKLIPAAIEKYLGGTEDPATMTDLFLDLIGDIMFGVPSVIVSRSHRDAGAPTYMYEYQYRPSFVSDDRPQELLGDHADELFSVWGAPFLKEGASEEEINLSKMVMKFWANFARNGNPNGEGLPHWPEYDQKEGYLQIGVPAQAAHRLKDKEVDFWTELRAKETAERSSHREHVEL
The series can be described thus: Drug metabolism assessed as mouse CES1-mediated compound hydrolysis after 6 hrs. In kind it is ADME.

Series [2] has as its target T2, Liver carboxylesterase 1 (Homo sapiens, UniProt P23141).
T2 sequence (P23141 whole entry): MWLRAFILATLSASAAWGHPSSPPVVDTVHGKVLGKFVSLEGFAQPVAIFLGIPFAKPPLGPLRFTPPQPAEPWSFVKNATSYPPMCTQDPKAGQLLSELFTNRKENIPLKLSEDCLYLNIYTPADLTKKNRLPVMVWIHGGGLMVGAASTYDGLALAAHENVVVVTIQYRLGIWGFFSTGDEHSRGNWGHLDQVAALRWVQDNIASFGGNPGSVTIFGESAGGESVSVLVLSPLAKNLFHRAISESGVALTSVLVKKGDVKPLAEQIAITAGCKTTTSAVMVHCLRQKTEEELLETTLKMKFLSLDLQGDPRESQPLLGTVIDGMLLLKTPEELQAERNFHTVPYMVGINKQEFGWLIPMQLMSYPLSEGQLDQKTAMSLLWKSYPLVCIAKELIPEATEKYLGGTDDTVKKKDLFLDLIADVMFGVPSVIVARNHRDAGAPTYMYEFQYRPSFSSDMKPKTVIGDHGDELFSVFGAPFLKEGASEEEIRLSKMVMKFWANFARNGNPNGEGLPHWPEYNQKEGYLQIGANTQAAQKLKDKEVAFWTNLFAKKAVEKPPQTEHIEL
The series can be described thus: Drug metabolism assessed as human CES1-mediated compound hydrolysis after 6 hrs. The class given is ADME.

The nature of series [3]: Half life in rat plasma at 10 uM up to 360 mins by LC-MS/MS analysis. The class given is ADME, cell-free. The essentials:
(§1)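 Plasma incubated in duplicate at 37 °C with 10 µM test compound (1% methanol; from 1 mM methanol stock). Samples taken at 0, 15, 30, 60, 120, 240 and 360 min and quenched with 9 volumes of ice-cold methanol containing 500 nM internal standard, then centrifuged. Analyte/IS area ratios were quantified by LC-MS/MS as % remaining versus T0. t1/2 = −0.693/k, with k from the slope of log % remaining versus time.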

The test system of series [4] is Plasma. Description: Stability in rat plasma at 10 uM up to 360 mins in presence of EDTA by LC-MS/MS analysis. The class given is ADME, cell-free. The note with it: 6 h. The essentials: (§2)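 Rat plasma incubated in duplicate at 37 °C with 10 µM test compound (1% methanol), plus either 1 mM DTNB (11) or 0.5 mM EDTA (12). Duplicate controls used methanol in place of the inhibitor. Samples taken from 0 to 360 min and quenched with 9 volumes of cold methanol containing internal standard. Remaining compound measured by LC-MS/MS relative to T0.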

Series [5] is described as follows: Half life in human plasma at 10 uM up to 360 mins by LC-MS/MS analysis. In kind it is ADME, cell-free. The essentials: as §1
Series [6] is described as follows: Half life in rat intestinal microsomes at 1 uM up to 120 mins by LC-MS/MS analysis. In kind it is ADME, Intestine, Microsome. Put shortly:
(§3)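 Run under non-oxidative conditions, in duplicate at 37 °C: 1 µM test compound (1% methanol) with 1 mg/mL rat liver or rat intestinal microsomal protein. Samples taken at 0, 15, 30, 60 and 120 min and quenched with 4 volumes of cold methanol or acetonitrile containing 200 nM internal standard. Triplicate controls used denatured microsomes. LC-MS/MS gave % remaining versus T0; t1/2 = −0.693/k.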

The nature of series [7]: Half life in rat liver microsomes at 1 uM up to 120 mins by LC-MS/MS analysis. In kind it is ADME, microsome. Put shortly: as §3
The test system of series [8] is Plasma. Description: Stability in rat plasma at 10 uM up to 360 mins in presence of DTNB by LC-MS/MS analysis. In kind it is ADME, cell-free. The note with it: 6 h. The essentials: as §2
The subject of series [9] is Plasma. Description: Half life in rat plasma at 10 uM up to 360 mins in presence of 4-cyclohexylbutanehydroxamic acid by LC-MS/MS analysis. In kind it is ADME, cell-free. The note with it: 6 h.
For series [10], the system named is Plasma. The series can be described thus: Half life in rat plasma at 10 uM up to 360 mins in presence of 3-cyclohexylpropanehydroxamic acid by LC-MS/MS analysis. In kind it is ADME, cell-free. The conditions noted are these: 6 h.
Series [11] in a line: Half life in rat plasma at 10 uM up to 360 mins in presence of N-hydroxy-N'-phenylsuccinamide by LC-MS/MS analysis. The class given is ADME, cell-free. The conditions noted are these: with N-hydroxy-N'-phenylsuccinamide (concentration not stated).
A short description of series [12]: Half life in human liver microsomes at 10 uM up to 120 mins by LC-MS/MS analysis. In kind it is ADME, microsome.

From ChEMBL document CHEMBL4028870, “Controlling Plasma Stability of Hydroxamic Acids: A MedChem Toolbox” (J Med Chem, 2017) come the findings set out here.

As to `O=C(NO)C(Cc1ccccc1)C(=O)NCc1ccccc1` (stereo unspecified), the Drug metabolism entry in series [1] and in [2] was “Metabolite_Detected” throughout. Besides, the half-life (in general, the time needed for the level to fall by half in the phase considered) at 10 µM in series [3] is 48 min; in series [5] it was > 360 min. Moreover, the Stability entry in series [4] is listed as “Unstable”.
`O=C(CCc1ccccc1)NO`: the Drug metabolism result in series [1] and in series [2] was “Metabolite_Detected” in each case. Besides, the half-life at 1 µM in series [6] was > 360 min; in series [7], 15 min. Also, the Stability result in series [4] is reported as “Unstable”.
As for `O=C(CCCC1CCCCC1)NO`, the Drug metabolism entry in [1] and in series [2] was “Metabolite_Detected” in each case. For the same compound, the half-life at 10 µM in [3] was 3 min; in series [5], > 360 min.
`O=C(C=C(c1ccccc1)c1ccccc1)NO`: the Drug metabolism result in series [1] and in series [2] was “Metabolite_Detected” each time. Besides, the half-life at 10 µM in series [3] and in series [5] was > 360 min throughout.
In the case of `O=C(CCC(=O)Nc1ccccc1)NO`, the Drug metabolism result in series [1] and in [2] was “Metabolite_Detected” throughout. In addition, the half-life at 10 µM was 25.8 min in [3] and 144 min in series [5].
On to `O=C(CCC12CC3CC(CC(C3)C1)C2)NO`, for which the half-life at 10 µM was 30 min in series [3] and > 360 min in [5]. Also, in [8], the Stability result is recorded as “Unstable”.
In the case of `O=C(CCC1CCCCC1)NO`, the Drug metabolism result in series [1] and in series [2] was “Metabolite_Detected” each time. Moreover, the half-life at 10 µM in series [3] was 3.6 min; in [5], > 360 min.
Regarding `O=C(NO)C(Cc1ccc2ccccc2c1)C(=O)NCc1ccccc1` (stereo unspecified), the Drug metabolism entry in series [1] and in series [2] was “Metabolite_Detected” throughout. Also, the half-life at 10 µM is 6 min in [3] and > 360 min in [5]. In series [4], the Stability entry was “Unstable”.
As for `O=C(CCCc1ccccc1)NO` [PHENYLBUTYRYLHYDROXAMIC ACID], in [4], the Stability result is “Unstable”. Also, the t1/2 was determined as 1850 min in series [9] and 1360 min in series [10]. Besides, the half-life at 10 µM in series [11] was 1200 min.
`CC(=O)Oc1cc2c(s1)CCN(C(C(=O)C1CC1)c1ccccc1F)C2` (stereo unspecified) [PRASUGREL] gave a half-life at 1 µM in [6] of 1 min.
For `CCOC(=O)[C@H](CCc1ccccc1)N[C@@H](C)C(=O)N1[C@H](C(=O)O)C[C@H]2CCCC[C@@H]21` [TRANDOLAPRIL], the half-life at 1 µM in [7] stood at 7 min. In [12], this compound registered a half-life at 10 µM of 20 min.
